Measurements gathered from unrelated publications.
Target: Inhibitor of nuclear factor kappa-B kinase subunit epsilon (IKBKE, Homo sapiens, UniProt Q14164)
Effect on: enzyme activity
Sequence (Q14164 1-716, as in one of the studies): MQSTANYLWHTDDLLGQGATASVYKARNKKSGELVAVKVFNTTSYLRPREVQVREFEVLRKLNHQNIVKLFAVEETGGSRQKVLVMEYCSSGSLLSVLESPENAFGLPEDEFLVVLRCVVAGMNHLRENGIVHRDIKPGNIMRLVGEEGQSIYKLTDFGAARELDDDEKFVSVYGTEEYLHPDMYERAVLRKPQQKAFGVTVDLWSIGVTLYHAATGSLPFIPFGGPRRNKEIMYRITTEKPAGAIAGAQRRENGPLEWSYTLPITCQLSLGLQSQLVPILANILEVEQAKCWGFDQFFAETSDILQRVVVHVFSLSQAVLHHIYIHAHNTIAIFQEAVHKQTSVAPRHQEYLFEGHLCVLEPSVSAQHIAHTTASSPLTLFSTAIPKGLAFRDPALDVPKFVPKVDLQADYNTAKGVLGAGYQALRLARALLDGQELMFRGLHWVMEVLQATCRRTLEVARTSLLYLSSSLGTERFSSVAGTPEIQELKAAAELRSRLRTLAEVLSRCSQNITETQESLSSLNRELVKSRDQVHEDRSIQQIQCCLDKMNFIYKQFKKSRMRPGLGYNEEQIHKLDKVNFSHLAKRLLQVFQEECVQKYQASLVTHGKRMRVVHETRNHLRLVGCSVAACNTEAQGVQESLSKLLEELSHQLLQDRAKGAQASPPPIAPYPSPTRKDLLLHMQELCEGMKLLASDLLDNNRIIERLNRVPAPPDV

| SMILES | assay | conditions | remaining activity |
| --- | --- | --- | --- |
| O=C(NCCCNc1nc(Nc2cccc(NC(=O)N3CCCC3)c2)ncc1C1CC1)C1CCC1 | inhibitor, radiometric | 1 µM | 3% |
| FC(F)c1nc2ccccc2n1-c1nc(N2CCOCC2)nc(N2CCOCC2)n1 | inhibitor | 10 µM | 84% |
| c1cc(CN2CCOCC2)cc(Nc2ncc(C3CC3)c(NCCc3c[nH]cn3)n2)c1 | inhibitor, radiometric | 1 µM | 55% |
| O=c1cc(-c2cccc3c2Sc2ccccc2S3)oc(N2CCOCC2)c1 | inhibitor | 0.5 µM | 96.5% |
| Cc1nn(CC(F)(F)F)cc1Nc1ncc(C2CC2)c(NCCc2c[nH]cn2)n1 | inhibitor, radiometric | 1 µM | 95% |
| Cn1c(=O)n(-c2ccc(C(C)(C)C#N)cc2)c2c3cc(-c4cnc5ccccc5c4)ccc3ncc21 | inhibitor | 10 µM | 86% |
| O=C1NC(=O)c2cc(Nc3ccc(F)cc3)c(Nc3ccc(F)cc3)cc21 | inhibitor | 0.5 µM | 100% |
| O=C(Nc1cnn(-c2csc(C(=O)NC3COC3)c2)c1)Nc1ccccc1Cl | inhibitor | 5 µM | 110% |
| O=C1Nc2ccc(Cl)cc2C1=Cc1cc(Cl)c(O)c(Cl)c1 | – | 0.5 µM | 94.7% |
| NS(=O)(=O)c1ccc(CNc2nc(Nc3cccc(NC(=O)N4CCCC4)c3)ncc2Br)cc1 | inhibitor, radiometric | 1 µM | 35% |
| COc1cc(Nc2cnc(C#N)c(O[C@H](C)CN(C)C)n2)ncc1-c1cnn(C)c1 | inhibitor, radiometric | 10 µM | 84% |
| Cc1sc(C(=O)NC2COC2)cc1-n1cc(NC(=O)Nc2c(F)cccc2Cl)cn1 | inhibitor | 10 µM | 116% |
| Cc1cnc(NC2CCOCC2)nc1-n1cnc(C(=O)NC(CN)c2cc(F)cc(Cl)c2)c1 (stereo not drawn) | inhibitor, radiometric | 1 µM | 64% |
| NS(=O)(=O)c1ccc(CNc2ccnc(Nc3cccc(CN4CCOCC4)c3)n2)cc1 | inhibitor, radiometric | 1 µM | 78% |
| CC(C)(C)c1nc2c(s1)c1nc(N)ncc1c1ccc(NS(=O)(=O)c3c(F)cccc3F)c(F)c12 | inhibitor, radiometric | 1 µM | 90% |
